What was measured:
RAW264.7 [1] = experiment: Antiinflammatory activity in mouse RAW264.7 cells assessed as inhibition of LPS-induced NO production at 50 uM by Griess assay; type: functional
How it was run: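 RAW 264.7 cells grown in DMEM with 10% FBS, penicillin/streptomycin, 37 °C, 5% CO2. Seeded 5 × 10^4 cells/well for 24 h, then given sample (final 50 μM, 1% DMSO) plus 2 μg/mL LPS for 24 h. Supernatant mixed with Griess reagents I and II, absorbance read at 540 nm. % inhibition computed against LPS-only (model) and no-LPS (blank) wells.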

[2] = Cytotoxicity against mouse RAW264.7 cells assessed as reduction in cell viability after 24 hrs by MTT assay; type: cell-based
How it was run: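 MTT viability test in RAW 264.7 cells plated at 5 × 10^3 per well for 24 h. Cells were treated with sample at final 50 μM in 1% DMSO for 24 h. 1% DMSO served as vehicle control and cell-free medium as blank. MTT was added for 4 h, formazan dissolved in DMSO, and absorbance read at 490 nm.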

[3] = Cytotoxicity against mouse RAW264.7 cells assessed as cell survival at 50 uM after 24 hrs by MTT assay; type: cell-based; details: read-out: Survival
How it was run: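 RAW 264.7 mouse macrophages in DMEM with 10% FBS, penicillin and streptomycin, at 37 °C under 5% CO2. Seeded at 5 × 10^3 cells/well for 24 h, then exposed 24 h to samples at 50 μM final (1% DMSO; vehicle and cell-free blanks). MTT added, 4 h, medium replaced with DMSO, absorbance read at 490 nm.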

RAW264.7 [4] = experiment: Inhibition of NF-kappaB (unknown origin) expressed in mouse RAW264.7 cells at 50 uM pretreated for 1 hr followed by stimulation with LPS measured after 6 hrs by luciferase reporter gene assay; type: cell-based
How it was run: (§1)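 RAW 264.7 cells stably carrying a pNF-κB-Luc reporter, kept in DMEM/10% FBS with geneticin 500 μg/mL, 37 °C. Pretreated 1 h with sample (0.78–200 μM) and then stimulated with E. coli 055:B5 LPS for 6 h. […] Triplicates, mean ± SD; IC50 by sigmoidal nonlinear regression.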

[5] = Inhibition of NF-kappaB (unknown origin) expressed in mouse RAW264.7 cells pretreated for 1 hr followed by stimulation with LPS measured after 6 hrs by luciferase reporter gene assay; type: cell-based; how it was run: as §1
RAW264.7 [6] = experiment: Antiinflammatory activity in mouse RAW264.7 cells assessed as inhibition of LPS-induced NO production by Griess assay; type: functional, cell-based
How it was run: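 RAW 264.7 cells in DMEM/10% FBS seeded at 5 × 10^4 per well for 24 h. Samples added in DMSO (1% final) together with 2 μg/mL LPS and incubated 24 h. Nitrite read at 540 nm by Griess reagent.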

SMILES	inhibition at 50 µM (RAW264.7 [1])	CC50 at 24 h [2]	viability at 24 h, 50 µM [3]	inhibition (RAW264.7 [4])	IC50 [5]	IC50 (RAW264.7 [6])
C=C(C)[C@@H]1C[C@@]2(C)C(=C[C@H](O)C[C@@H]2C)C[C@H]1O	24%	> 50 µM	> 90%	–	–	–
C=C(CO)[C@@H]1C[C@@]2(C)C(=C[C@H](O)C[C@@H]2C)C[C@H]1O	15%	> 50 µM	> 90%	–	–	–
CC1=C2C[C@@]3(C)C(=C[C@H](O)[C@@H](O)[C@@H]3C)C=C2OC1=O	21%	> 50 µM	> 90%	–	–	–
C=C(C)[C@@H]1C[C@@]2(C)C(=CC(=O)C[C@@H]2C)C[C@H]1O	4%	> 50 µM	> 90%	–	–	–
C=C(C)[C@@H]1C[C@@]2(C)C(=CC1=O)C[C@H](O)C[C@@H]2C	16%	> 50 µM	> 90%	–	–	–
C=C(C(=O)O)[C@@H]1C[C@@]2(C)C(=CC1=O)C=C[C@H](OC(=O)CC/C=C/C)[C@@H]2C	97%	> 50 µM	> 90%	40%	78 µM	8 µM
C=C(C)[C@@H]1C[C@@]2(C)C(=CC1=O)[C@H](O)[C@H](O)C[C@@H]2C	22%	> 50 µM	> 90%	–	–	–
C=C(CO)[C@@H]1C[C@@]2(C)C(=CC(=O)C[C@@H]2C)C[C@H]1O	7%	> 50 µM	> 90%	–	–	–
C/C=C/CCC(=O)O[C@H]1C=CC2=CC(=O)/C(=C(\C)C(=O)O)C[C@]2(C)[C@H]1C	46%	> 50 µM	> 90%	–	–	45 µM
C/C=C/CCC(=O)O[C@H]1C=CC2=C[C@]3(O)OC(=O)C(C)=C3C[C@]2(C)[C@H]1C	92%	> 50 µM	> 90%	42%	72 µM	15 µM
CC1=C2C[C@@]3(C)C(=C[C@@H](O)[C@H](O)[C@@H]3C)C=C2OC1=O	11%	> 50 µM	> 90%	–	–	–
CC(=O)O[C@H]1C(=O)C=C2C=C3OC(=O)C(C)=C3C[C@]2(C)[C@H]1C	68%	> 50 µM	> 90%	–	–	22 µM
C/C=C/CCC(=O)O[C@H]1C=CC2=CC(=O)[C@H](/C(C=O)=C\OC)C[C@]2(C)[C@H]1C	66%	> 50 µM	> 90%	38%	–	25 µM
C=C(C)[C@@H]1C[C@@]2(C)C(=CC1=O)C[C@H](OC(C)=O)C[C@@H]2C	29%	> 50 µM	> 90%	–	–	–
O=c1c(O)c(-c2ccc(O)c(O)c2)oc2cc(O)cc(O)c12 [QUERCETIN]	–	> 50 µM	–	–	–	15 µM
CC1=C2C[C@]3(C)[C@@H](C)C=C[C@H](O)[C@]3(O)C=C2OC1=O	12%	> 50 µM	> 90%	–	–	–
CC(=O)O[C@H]1[C@H](O)C=C2C=C3OC(=O)C(C)=C3C[C@]2(C)[C@H]1C	36%	> 50 µM	> 90%	–	–	–
C/C=C/CCC(=O)O[C@H]1C=CC2=C[C@]3(O)OC(=O)C(CO)=C3C[C@]2(C)[C@H]1C	63%	> 50 µM	> 90%	20%	–	26 µM
CC1=C2C[C@@]3(C)C(=C[C@@H](O)[C@@H](O)[C@@H]3C)C=C2OC1=O	23%	> 50 µM	> 90%	–	–	–
CC1=C2C[C@@]3(C)C(=CC(=O)C(O)=C3C)C=C2OC1=O	16%	> 50 µM	> 90%	–	–	–
C=C(C)[C@@H]1C[C@@]2(C)C(=C[C@H](O)C[C@@H]2C)C[C@H]1OC(C)=O	30%	> 50 µM	> 90%	–	–	–
CC1=C2C[C@]3(C)[C@@H](C)C=C[C@H](O)[C@@]3(O)C=C2OC1=O	7%	> 50 µM	> 90%	–	–	–
S=C(S)N1CCCC1 [PYRROLIDINE DITHIOCARBAMATE]	–	–	–	–	37 µM	–
C=C(C(=O)O)[C@@H]1C[C@@]2(C)C(=CC1=O)C=C[C@H](O)[C@@H]2C	11%	> 50 µM	> 90%	–	–	–
